Results published in ChEMBL document CHEMBL4196091 (Eur J Med Chem, 2018).
Activity calls are given as the source filed them. The rule behind the calls is not given here.

Legend:
HT-29 [1] = experiment: Antiproliferative activity against human HT-29 cells after 2 days by MTT assay; format: functional, cell-based; conditions: HT-29, 48 h
MCF7 = experiment: Antiproliferative activity against human MCF7 cells after 2 days by MTT assay; format: functional, cell-based; conditions: MCF7, 48 h
A549 [2] = experiment: Antiproliferative activity against human A549 cells after 2 days by MTT assay; format: functional, cell-based; conditions: A549, 48 h
HEK293 = experiment: Antiproliferative activity against HEK293 cells after 2 days by MTT assay; format: ADME, cell-based; conditions: Homo sapiens, HEK293, 48 h
[3] = Selectivity index, ratio of IC50 for HEK293 cells to IC50 for human HT-29 cells; conditions: HEK293 cells versus HT-29 cells
[4] = Selectivity index, ratio of IC50 for HEK293 cells to IC50 for human MCF7 cells; conditions: HEK293 cells versus MCF7 cells
[5] = Selectivity index, ratio of IC50 for HEK293 cells to IC50 for human A549 cells; conditions: HEK293 cells versus A549 cells
A549 [6] = experiment: Cell cycle arrest in human A549 cells assessed as accumulation at sub-G0 phase at 50 nM after 24 hrs by propidium iodide staining based flow cytometry (reference value: 2 +/- 1%); format: functional
Method in brief: (§1)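 A549 cells maintained in DMEM (1 g/L glucose, 2 mM glutamine, penicillin/streptomycin/amphotericin B, 10% FBS) and treated for 24 h. Cells were then fixed, RNase-treated and stained with propidium iodide. DNA content was measured by flow cytometry to give cell-cycle phase distribution, including a sub-G1 peak. Data are means (±SD) of two experiments.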

A549 [7] = experiment: Cell cycle arrest in human A549 cells assessed as accumulation at G0/G1 phase at 50 nM after 24 hrs by propidium iodide staining based flow cytometry (reference value: 73 +/- 3%); format: functional; method in brief: as §1
A549 [8] = experiment: Cell cycle arrest in human A549 cells assessed as accumulation at S phase at 50 nM after 24 hrs by propidium iodide staining based flow cytometry (reference value: 15 +/- 6%); format: functional; method in brief: as §1
A549 [9] = experiment: Cell cycle arrest in human A549 cells assessed as accumulation at G2/M phase at 50 nM after 24 hrs by propidium iodide staining based flow cytometry (reference value: 11 +/- 4%); format: functional; method in brief: as §1
A549 [10] = experiment: Cell cycle arrest in human A549 cells assessed as accumulation at sub-G0 phase at 20 nM after 24 hrs by propidium iodide staining based flow cytometry (reference value: 2 +/- 1%); format: functional; method in brief: as §1
A549 [11] = experiment: Cell cycle arrest in human A549 cells assessed as accumulation at G0/G1 phase at 20 nM after 24 hrs by propidium iodide staining based flow cytometry (reference value: 73 +/- 3%); format: functional; method in brief: as §1
A549 [12] = experiment: Cell cycle arrest in human A549 cells assessed as accumulation at S phase at 20 nM after 24 hrs by propidium iodide staining based flow cytometry (reference value: 15 +/- 6%); format: functional; method in brief: as §1
A549 [13] = experiment: Cell cycle arrest in human A549 cells assessed as accumulation at G2/M phase at 20 nM after 24 hrs by propidium iodide staining based flow cytometry (reference value: 11 +/- 4%); format: functional; method in brief: as §1
A549 [14] = experiment: Cell cycle arrest in human A549 cells assessed as accumulation at G2/M phase at 3 nM after 24 hrs by propidium iodide staining based flow cytometry; format: functional; method in brief: as §1
HT-29 [15] = experiment: Downregulation of c-Myc gene expression in human HT-29 cells assessed as c-Myc mRNA level at […] after 48 hrs by RT-PCR method (reference value: 100%); format: functional
HT-29 [16] = experiment: Downregulation of hTERT gene expression in human HT-29 cells assessed as hTERT mRNA level at […] after 48 hrs by RT-PCR method (reference value: 100%); format: functional
HT-29 [17] = experiment: Downregulation of VEGF gene expression in human HT-29 cells assessed as VEGF mRNA level at […] after 48 hrs by RT-PCR method (reference value: 100%); format: functional
HT-29 [18] = experiment: Inhibition of VEGF protein secretion in human HT-29 cells assessed as VEGF protein level at […] after 48 hrs by ELISA (reference value: 100%); format: functional; parameters: scale not given: the % may be the effect or the level left
A549 [19] = experiment: Cell cycle arrest in human A549 cells assessed as accumulation at sub-G0 phase at 7.5 nM after 24 hrs by propidium iodide staining based flow cytometry (reference value: 2 +/- 1%); format: functional
Method in brief: (§2)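 A549 cells kept in DMEM (1 g/L glucose, 2 mM glutamine, antibiotics, amphotericin B, 10% FBS), treated 24 h with compound from 10 mM DMSO stock; fixed, RNase-treated, stained with propidium iodide, DNA content read by flow cytometry for phase distribution. Average (±SD) of two experiments.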

A549 [20] = experiment: Cell cycle arrest in human A549 cells assessed as accumulation at G0/G1 phase at 7.5 nM after 24 hrs by propidium iodide staining based flow cytometry (reference value: 73 +/- 3%); format: functional; method in brief: as §2
A549 [21] = experiment: Cell cycle arrest in human A549 cells assessed as accumulation at S phase at 7.5 nM after 24 hrs by propidium iodide staining based flow cytometry (reference value: 15 +/- 6%); format: functional; method in brief: as §2
A549 [22] = experiment: Cell cycle arrest in human A549 cells assessed as accumulation at G2/M phase at 7.5 nM after 24 hrs by propidium iodide staining based flow cytometry (reference value: 11 +/- 4%); format: functional; method in brief: as §2
A549 [23] = experiment: Cell cycle arrest in human A549 cells assessed as accumulation at G2/M phase at antiproliferative IC50 after 24 hrs by propidium iodide staining based flow cytometry; format: functional; method in brief: as §2
HT-29 [24] = experiment: Downregulation of c-Myc gene expression in human HT-29 cells assessed as c-Myc mRNA level at 3 nM after 48 hrs by RT-PCR method (reference value: 100%); format: functional
Method in brief: (§3)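 HT-29 cells (1.5 x 10^5 per well, six-well plate) seeded 24 h, then exposed 48 h with DMSO control; total RNA extracted, target mRNA quantified by TaqMan RT-qPCR, normalized to β-actin, expressed as percentage of control. At least three measurements; one-sample t-tests.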

HT-29 [25] = experiment: Downregulation of hTERT gene expression in human HT-29 cells assessed as hTERT mRNA level at 3 nM after 48 hrs by RT-PCR method (reference value: 100%); format: functional; method in brief: as §3
HT-29 [26] = experiment: Downregulation of VEGF gene expression in human HT-29 cells assessed as VEGF mRNA level at 3 nM after 48 hrs by RT-PCR method (reference value: 100%); format: functional; method in brief: as §3
HT-29 [27] = experiment: Inhibition of VEGF protein secretion in human HT-29 cells assessed as VEGF protein level at 3 nM after 48 hrs by ELISA (reference value: 100%); format: functional; parameters: scale not given: the % may be the effect or the level left
Method in brief: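 HT-29 cells (1.5 x 10^5 per well, six-well plate) seeded 24 h, then treated 48 h with DMSO control; secreted VEGF in culture supernatant measured by human VEGF ELISA kit, expressed as percentage of control. At least three measurements.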

A549 [28] = experiment: Cell cycle arrest in human A549 cells assessed as accumulation at sub-G0 phase at 15 nM after 24 hrs by propidium iodide staining based flow cytometry (reference value: 2 +/- 1%); format: functional; method in brief: as §1
A549 [29] = experiment: Cell cycle arrest in human A549 cells assessed as accumulation at G0/G1 phase at 15 nM after 24 hrs by propidium iodide staining based flow cytometry (reference value: 73 +/- 3%); format: functional; method in brief: as §1
A549 [30] = experiment: Cell cycle arrest in human A549 cells assessed as accumulation at S phase at 15 nM after 24 hrs by propidium iodide staining based flow cytometry (reference value: 15 +/- 6%); format: functional; method in brief: as §1
A549 [31] = experiment: Cell cycle arrest in human A549 cells assessed as accumulation at G2/M phase at 15 nM after 24 hrs by propidium iodide staining based flow cytometry (reference value: 11 +/- 4%); format: functional; method in brief: as §1
A549 [32] = experiment: Cell cycle arrest in human A549 cells assessed as accumulation at G2/M phase at 0.5 times antiproliferative IC50 after 24 hrs by propidium iodide staining based flow cytometry; format: functional; method in brief: as §1
HT-29 [33] = experiment: Downregulation of c-Myc gene expression in human HT-29 cells assessed as c-Myc mRNA level at 10 nM after 48 hrs by RT-PCR method (reference value: 100%); format: functional
Method in brief: (§4)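 HT-29 cells were taken at 70–80% confluence and seeded at 1.5 x 10^5 per well. After 24 h they were exposed to compound for 48 h. Total RNA was isolated and TaqMan RT-qPCR run for VEGF-A, c-MYC and hTERT, normalized to β-actin. Expression is given as percent of DMSO control, with at least three measurements and one-sample t-tests.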

HT-29 [34] = experiment: Downregulation of hTERT gene expression in human HT-29 cells assessed as hTERT mRNA level at 10 nM after 48 hrs by RT-PCR method (reference value: 100%); format: functional; method in brief: as §4
HT-29 [35] = experiment: Downregulation of VEGF gene expression in human HT-29 cells assessed as VEGF mRNA level at 10 nM after 48 hrs by RT-PCR method (reference value: 100%); format: functional; method in brief: as §4
HT-29 [36] = experiment: Inhibition of VEGF protein secretion in human HT-29 cells assessed as VEGF protein level at 10 nM after 48 hrs by ELISA (reference value: 100%); format: functional; parameters: scale not given: the % may be the effect or the level left

## CCCCCc1ccc(C(=O)N[C@H]2CCc3cc(OC)c(OC)c(OC)c3-c3ccc(OC)c(=O)cc32)cc1
HT-29 [1]
  IC50: 4.2 nM
MCF7
  IC50: 5.8 nM
A549 [2]
  IC50: 1.27 nM
HEK293
  IC50: 1.6 nM
[3]
  selectivity ratio: 0.4
[4]
  selectivity ratio: 0.3
[5]
  selectivity ratio: 1.3

## COc1cc2c(c(OC)c1OC)-c1ccc(OC)c(=O)cc1[C@@H](NC(=O)c1ccccc1C)CC2
HT-29 [1]
  IC50: 5.7 nM
MCF7
  IC50: 2.02 nM
A549 [2]
  IC50: 2 nM
HEK293
  IC50: 9 nM
A549 [6]
  Activity: 8%
A549 [7]
  Activity: 24%
A549 [8]
  Activity: 14%
A549 [9]
  Activity: 47%

## COc1cc2c(c(OC)c1OC)-c1ccc(OC)c(=O)cc1[C@@H](NC(=O)Cc1ccccc1)CC2
HT-29 [1]
  IC50: 2.84 nM
MCF7
  IC50: 2.6 nM
A549 [2]
  IC50: 2.8 nM
HEK293
  IC50: 3.9 nM
A549 [10]
  Activity: 5%
A549 [11]
  Activity: 19%
A549 [12]
  Activity: 16%
A549 [13]
  Activity: 60%

## COc1cc2c(c(OC)c1OC)-c1ccc(OC)c(=O)cc1[C@@H](NC(=O)c1cccc(Cl)c1)CC2
A549 [14]
  Activity: Active
HT-29 [1]
  IC50: 1.8 nM
MCF7
  IC50: 3.4 nM
A549 [2]
  IC50: 3.1 nM
HEK293
  IC50: 3 nM
A549 [10]
  Activity: 6%
A549 [11]
  Activity: 24%
A549 [12]
  Activity: 15%
A549 [13]
  Activity: 57%
HT-29 [15]
  Activity: 20%
HT-29 [16]
  Activity: 59%
HT-29 [17]
  Activity: 30%
HT-29 [18]
  Activity: 48%

## COc1cc2c(c(OC)c1OC)-c1ccc(OC)c(=O)cc1[C@@H](NC(=O)CF)CC2
HT-29 [1]
  IC50: 4.7 nM
MCF7
  IC50: 7.3 nM
A549 [2]
  IC50: 7.83 nM
HEK293
  IC50: 7.1 nM
A549 [19]
  Activity: 2%
A549 [20]
  Activity: 25%
A549 [21]
  Activity: 15%
A549 [22]
  Activity: 60%
A549 [23]
  Activity: Active
HT-29 [24]
  Activity: >100%
HT-29 [25]
  Activity: >100%
HT-29 [26]
  Activity: >100%
HT-29 [27]
  Activity: 88%

## COc1cc2c(c(OC)c1OC)-c1ccc(OC)c(=O)cc1[C@@H](NC(=O)c1ccc(C)cc1)CC2
HT-29 [1]
  IC50: 9 nM
MCF7
  IC50: 31 nM
A549 [2]
  IC50: 8.8 nM
HEK293
  IC50: 16.1 nM
A549 [6]
  Activity: 13%
A549 [7]
  Activity: 44%
A549 [8]
  Activity: 26%
A549 [9]
  Activity: 16%

## COc1cc2c(c(OC)c1OC)-c1ccc(OC)c(=O)cc1[C@@H](NC(=O)CBr)CC2
HT-29 [1]
  IC50: 13.7 nM
MCF7
  IC50: 16.4 nM
A549 [2]
  IC50: 26 nM
HEK293
  IC50: 14.4 nM
A549 [28]
  Activity: 3%
A549 [29]
  Activity: 25%
A549 [30]
  Activity: 19%
A549 [31]
  Activity: 53%
A549 [32]
  Activity: Active
HT-29 [33]
  Activity: 35%
HT-29 [34]
  Activity: 79%
HT-29 [35]
  Activity: 44%
HT-29 [36]
  Activity: 100%
